Experiment [1] is described as follows: on-bead flow cytometry binding to healthy plasma exosomes. Further details: species or system human. Conditions: exosomes isolated by ultracentrifugation. The essentials: (§1)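 Exosomes were isolated by ultracentrifugation: Jurkat EV-depleted culture supernatant, or whole plasma from three healthy donors. Spins were 300 × g, 2,000 × g and 10,000 × g, then twice 100,000 × g for 2 hr at 4°C. Exosomes (10 μg protein) were labeled overnight with FITC-PEG peptide or scrambled analogue (1 μL of 5 mM). Free peptide was removed by 3000 Da spin column. Samples were adsorbed to 3.9 μm aldehyde/sulfate latex beads for flow cytometry. Triplicates, ≥10,000 beads each.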

The subject of experiment [2] is Jurkat tumor cells. Description: flow cytometry binding to Jurkat cells. The experiment is classed as cell-based, human. The conditions noted are these: α4β1-expressing; data not shown. A digest of the protocol: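 Jurkat cells were grown in RPMI 1640 with 10% FBS and penicillin/streptomycin (37°C, 5% CO2). Cells were incubated 30 min in 3% FBS/PBS with FITC-PEG-labeled peptide or scrambled analogue at 1 μM; anti-α3-FITC was used at 1 μg per million cells. Cells were washed thrice and resuspended in 3% FBS with 1% sodium azide. Three replicates, ≥10,000 gated cells each.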
A general note: A flow cytometer gives signals particle by particle.

Experiment [3] can be described thus: on-bead flow cytometry binding to Jurkat exosomes. Also on record: species or system human. Conditions: α4β1-expressing, data not shown. A digest of the protocol: as §1

Starred links: 1 amine or outer side, 2 acyl side, 3 side chain; linkers in the order of their positions; H or OH if unused. Positions of bridges follow the written chain, without caps; N, C: chain ends. Non-standard residues stand in square brackets, D forms with d. Primed or numbered codes have the meaning given here. *: point of attachment. PEG2′ = PEG2 (Ebes) spacer between FITC and the peptide N-terminus, O=C(CCC(=O)[*:2])NCCOCCOCCN[*:1]; FITC = O=C1OC2(c3ccc(O)cc3Oc3cc(O)ccc32)c2ccc(NC(=S)*)cc21; Phe(3,5-F2) = N[C@@H](Cc1cc(F)cc(F)c1)C(=O)O; Hyp = O=C(O)[C@@H]1C[C@@H](O)CN1

The text below walks through data of publication PMC6001286 (Advanced biosystems, 2017).

As to “[cGd-Hyp-Phe(3,5-diF)-G-NcR] (disulfide) [scr-LXY30]”, the “binding to healthy human plasma exosomes” value in experiment [1] is listed as “limited binding”.
On to “scr-LXY30-Fl: scr-LXY30 labeled with fluorescein isothiocyanate dye via PEG2 spacer at the peptide N-terminus ({FITC-PEG2′}-[dC]G[dD][Hyp][Phe(3,5-F2)]GN[dC]R-NH2; disulfide 1-8)”, for which the “binding to Jurkat cells” value in experiment [2] is reported as “minimal extent”. The “binding to healthy human plasma exosomes” value in experiment [1] is on record as “did not exhibit significant binding”. The “binding to Jurkat exosomes” value in experiment [3] is recorded as “minimal extent”.
